Compound activity from PubChem BioAssay.
Most compounds without a hit are left out; they make up all but 2% or so of the library.
CHRM1 agonist: activates human CHRM1 receptor. P11229. CHO-K1 hM1, Fluo-8 calcium fluorescence, agonist mode; 0% DMSO, 100% acetylcholine EC100. activation, % at 3 µM. actives 0.33% (n = 360,000);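 active = activation above the run's mean compound activation plus 3 SD, cut at about 16% in these data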;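 also: peak over basal fluorescence ratio within a 140 s kinetic read after compound addition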
CHRM5 antagonist: CHRM5 antagonism in calcium assay; inhibition, % at 3 µM; CHO-hM5 cells, Fluo-8 calcium fluorescence, ACh EC80; actives 0.59% (n = 360,000);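 active = inhibition above a per-plate cutoff, the mean of that plate's test compounds plus 3 SD, cut at about 27% in these data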;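 also: 0% = acetylcholine EC80 with DMSO and 100% = DMSO without agonist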
Target sequence (P08912 whole entry, looked up): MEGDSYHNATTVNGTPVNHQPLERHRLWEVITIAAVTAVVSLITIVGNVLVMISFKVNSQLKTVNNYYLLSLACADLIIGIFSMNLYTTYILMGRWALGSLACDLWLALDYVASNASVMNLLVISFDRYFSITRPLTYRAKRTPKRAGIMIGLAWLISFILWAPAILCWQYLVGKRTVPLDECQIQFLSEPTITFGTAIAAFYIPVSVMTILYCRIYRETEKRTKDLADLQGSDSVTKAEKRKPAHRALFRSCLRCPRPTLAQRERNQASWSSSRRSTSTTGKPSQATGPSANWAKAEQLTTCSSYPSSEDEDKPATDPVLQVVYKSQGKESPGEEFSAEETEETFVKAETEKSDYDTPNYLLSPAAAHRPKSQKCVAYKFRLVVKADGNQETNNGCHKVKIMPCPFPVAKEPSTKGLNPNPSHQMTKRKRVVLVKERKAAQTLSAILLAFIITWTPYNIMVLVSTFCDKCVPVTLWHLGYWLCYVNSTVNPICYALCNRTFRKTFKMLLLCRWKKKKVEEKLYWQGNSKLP
CHRM5 agonist: agonists of human muscarinic M5 receptor (CHRM5). P08912. actives 0.19% (n = 360,000). activation, % at 3 µM. CHO-K1 hM5 cells, Fluo-8 calcium fluorescence; 0% DMSO wells, 100% maximal acetylcholine response;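 active = activation above the run's mean over test compounds plus 3 SD, cut at about 23% in these data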;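 also: signal is peak over basal fluorescence ratio across the kinetic read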
M5 PAM: CHRM5 positive allosteric modulation; actives 0.3% (n = 360,000); CHO-K1 hM5, Fluo-8 calcium, ACh EC20 PAM; 0% = ACh EC20, 100% = ACh EC100; activation, % at 3 µM;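 active = activation above the run cutoff, the mean activation of all test compounds plus 3 SD, cut at about 18% in these data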
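Assay system – human M5 receptor in CHO-K1 cells · Read-out – % activation, ACh-normalized · Technique – Fluo-8 calcium fluorescence · Dosing – single-point, 3 µM nominal · Incubation – Fluo-8 loading 80 min at 37 °C plus 30 min room temperature · Repeats – singlicate, one well per test compound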
M1 antag: human CHRM1 antagonism; P11229; CHO-K1 hM1, Fluo-8 calcium fluorescence, ACh EC80 antagonist; inhibition, % at 3 µM; actives 1.3% (n = 360,000); AID 588852;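 active = percent inhibition above its own plate's cutoff, namely the mean of that plate's compound wells plus 3 SD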;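 also: peak over basal fluorescence ratio during 140 s after agonist addition; 0% = ACh EC80 plus DMSO and 100% = DMSO alone without agonist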
M1 PAM: human CHRM1 positive allosteric modulation | AID 588819 | CHO-K1 hM1, Fluo-8 calcium fluorescence, ACh EC20; 0% = ACh EC20, 100% = maximal ACh | P11229 | actives 0.088% (n = 360,000) | activation, % at 3 µM; in the data active = activation above about 19%, passing the limit was not always enough
Active calls of the source: *; · = no result shown; ! = a repeat was not active.

SMILES	CHRM1 agonist	CHRM5 antagonist	CHRM5 agonist	M5 PAM	M1 antag	M1 PAM
C=CCn1c(SCC#N)nc2sc(CC)cc2c1=O	-6	2	-18	-3	34*	-20
COc1ccccc1N1CCN(C(=O)c2oc3ccccc3c2C)CC1	-4	5	1	-6	3	-4
COc1cccc2sc3ccc(C#CC4(O)CCCCC4)cc3c(=O)c12	-7	20	1	-14	41*	-13
CCCCCOC(=O)Cn1c(=O)oc2ccccc21	-8	-4	-2	2	-8	5
CN(C)S(=O)(=O)c1ccc(C(=O)Nc2nc(-c3cc4ccccc4o3)cs2)cc1	1	13	1	-7	24*	-12
COC(=O)c1ccncc1N	-1	5	0	7	4	0
CCOC(=O)C1CCN(C(=O)c2cccnc2)CC1	-3	-8	-3	-1	12	27*
CC(C)Nc1ncnc2c1ncn2[C@H]1CN(Cc2cccs2)C[C@@H](CO)O1	6	-11	0	4	-17	14
Cc1ccc2c(c1)C(=O)N1[C@H]3c4cc(Cl)ccc4OC[C@@H]3[C@H](c3ccccc3)[C@]1(C)C(=O)N2	-2	-6	4	-3	-3	-4
CCCCCCCCCC[n+]1cccc(C(=O)N(CC)CC)c1	-9	8	-10	-15	42*	-25
CCOC(=O)C1(C(=O)OCC)NC(=O)CC1CC (centres undefined)	0	11	3	2	-16	6
CC(C)C[C@@H]1COc2cc(N3CCC[C@H]3CO)ccc2S(=O)(=O)N1	·	-2	4	0	·	·
CN(C)CCCN1c2ccccc2Sc2ccc(C(F)(F)F)cc21	·	98*	1	-18	·	·
CCN1CCN(CC(=O)N2c3ccccc3Sc3ccccc32)CC1	-9	5	-8	-19	76*	-27
Cc1cc(C)c(C(=O)COC(=O)c2cccc(S(=O)(=O)N3CCOCC3)c2)cc1C	-3	1	0	-2	-4	3
Cc1cc(/C=C2\SC(=S)N(Cc3ccco3)C2=O)c(C)n1-c1ccccc1	-2	6	12	22*	5	-1
CN(C)CCCOC(=O)N1c2ccccc2C=Cc2ccccc21	-10	81*	-6	-17	95*	-29
O=C(C(=O)N1CCN(C/C=C/c2ccccc2)CC1)c1ccccc1	·	3	-3	-18	·	·
Cn1nc(C(C)(C)C)cc1C(=O)NCc1cc(F)cc2c1OCOC2	6	29*	7	-28	41*	-4
Cc1nnc(NC(=O)C2c3ccccc3Oc3ccccc32)s1	-5	-2	-3	4	15	-11
Cn1ccnc1C1CCCCN1C(=O)c1cc(COc2ccc(F)cc2Cl)on1 (centres undefined)	-13	-2	-7	-2	36*	-32
Cc1cccc(C)c1N1C(=O)c2ccccc2NC(=O)C1C(=O)Nc1ccc(N2CCOCC2)cc1 (centres undefined)	·	-11	0	10	·	·
CCOC(=O)/C(C#N)=C/C=C1\C=Cc2ccccc2N1CC	-11	1	2	-8	0	6
O=C(CNCC1(N2CCOCC2)CCCCC1)Nc1ccc(Cl)cc1	-6	10	2	18*	2	2
CCOc1ccc(NC(=NCc2ccc3c(c2)OCO3)SC2CC(=O)N(c3ccccc3)C2=O)cc1 (centres undefined)	-2	-2	-1	4	-4	5
SMILES	CHRM1 agonist	CHRM5 antagonist	CHRM5 agonist	M5 PAM	M1 antag	M1 PAM
CC(=O)Nc1ccc(-c2noc(-c3csc([C@@H]4C[C@H](O)[C@@H](CO)O4)n3)n2)cc1	-1	4	1	-2	-4	1
CN(C)C(CNC(=O)CCC(=O)c1ccc(Br)cc1)c1ccccc1 (centres undefined)	-8	3	-8	-5	35*	-28
CCN(CC)CCSc1nnc(Nc2ccccc2)n1-c1ccccc1	-14	3	-11	-3	96*	-36
O=C(NC1CC1)C1CCN(C2CCN(C(=O)/C=C/c3cccs3)CC2)CC1	-7	29*	-2	28*	-14	7
CCC(C)(C)c1ccc(OCCCC[n+]2cccc(C)c2)c(C(C)(C)CC)c1	7	28*	-10	-21	25*	-26
O=C(Nc1ccccc1Cl)N1CCN(c2ccc3nnc(-c4ccccc4)n3n2)CC1	-9	2	2	-6	3	-4
Cc1cccc(NC(=O)c2ccc(F)c(S(=O)(=O)NCc3ccco3)c2)c1	3	-16	2	19*	-17	12
CC(C)(C)c1ccc(C(=O)N2CCC2(C)C(=O)Nc2ccc3nc[nH]c3c2)cc1 (centres undefined)	2	5	3	-7	-8	0
CCCCCCCCCCOC(=O)Cn1c(COc2ccc(OC)cc2)[n+](C)c2ccccc21	-11	28*!	-7	-14	41*!	-16
CC(C)=CCCC(C)c1cc(C(=O)NCCc2ccc(O)cc2)c(N)s1 (centres undefined)	·	-12	5	7	·	·
CCC/C=C/c1ccc(CN2C(C(C)C)C(=O)N(Cc3cn(CC4CCCCC4)nn3)CCS2(=O)=O)cc1 (centres undefined)	-3	-13	1	5	-5	0
COc1cccc(C2c3[nH]c4ccccc4c3CCN2Cc2cnc(C)s2)c1OC (centres undefined)	-16	10	-11	-12	35*	-34
CNC(=S)NC1CC2CCCC(C1)N2Cc1ccc(C)cc1 (centres undefined)	-15	4	-8	28*	26	-36
Cc1ccc(F)cc1C(=O)N1CCCCC1c1cc(C(=O)NC(C)C)no1 (centres undefined)	-7	-3	2	-1	-5	4
Oc1ccc(C(=Nc2ccccc2)c2ccccc2)c(O)c1	-4	9	-5	11	-4	7
CC(=O)N1C[C@H]2CON(C)[C@H]2C[C@H]1c1ccc(-c2cccnc2)cc1	-2	6	1	-2	-2	3
O=C(Cc1ccc(S(=O)(=O)N2CCOCC2)s1)N1CCN(S(=O)(=O)c2ccccc2[N+](=O)[O-])CC1	-4	23	-5	-11	32*	-15
